From ChEMBL document CHEMBL5724801, “EUbOPEN Chemogenomics Library - Multiplex” (2024)
Several values for one entry are separate records, joined by “and”; a condition that tells them apart may be missing. Identical values can stand only once.

Test system: HEK-293T
Test: Multiplex assay against HEK293T
Assay type: toxicity, cell-based
Settings: human
Outline: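 On a CQ1 microscope at 37°C and 5% CO2, live cells were imaged after compound addition. They had been stained at seeding with Hoechst33342, BioTracker Green Microtubule Cytoskeleton Dye, MitoTracker Red and Annexin V Alexa Fluor 680. CellPathfinder machine-learning gating assigned cells to Hoechst high-intensity objects or normal cells, normal cells to healthy, pyknosed or fragmented nuclei, and pyknosed cells to mitotic or apoptotic. Tubulin, mitochondrial-mass and membrane-permeability phenotypes are per cents of healthy-nucleus cells.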

[1] = 12 h, 1 µM, compound concentration 1 uM
[2] = 12 h, 10 µM, compound concentration 10 uM
[3] = 24 h, 1 µM, compound concentration 1 uM
[4] = 24 h, 10 µM, compound concentration 10 uM
[5] = 48 h, 1 µM, compound concentration 1 uM
[6] = 48 h, 10 µM, compound concentration 10 uM

## O=C(NCC(=O)N1CC[C@H](N[C@H]2CC[C@@](O)(c3ccc(-c4ncccn4)cn3)CC2)C1)c1cccc(C(F)(F)F)c1 [PF-4136309]
[1]
  Population Apoptotic (%): 44% and 34%
  Population Fragmented Nuclei (%): 6% and 5%
  Population Healthy Nuclei (%): 80%
  Population Hoechst High Intensity Objects (%): 4% and 6%
  Population Membrane Permeable-Phenotype (%): 0%
  Population Mitochondria Different-Phenotype (%): 41% and 56%
  Population Mitotic Cells (%): 56% and 66%
  Population Normal (%): 95% and 93%
  Population Pyknosed Nuclei (%): 13%
  Population Tubulin-Different-Phenotype (%): 32% and 15%
  Total Cell Count: 393 and 389
[2]
  Population Apoptotic (%): 39% and 48%
  Population Fragmented Nuclei (%): 7% and 3%
  Population Healthy Nuclei (%): 76% and 81%
  Population Hoechst High Intensity Objects (%): 7% and 6%
  Population Membrane Permeable-Phenotype (%): 0%
  Population Mitochondria Different-Phenotype (%): 53% and 75%
  Population Mitotic Cells (%): 60% and 51%
  Population Normal (%): 92% and 93%
  Population Pyknosed Nuclei (%): 15% and 14%
  Population Tubulin-Different-Phenotype (%): 55% and 45%
  Total Cell Count: 358 and 295
[3]
  Population Apoptotic (%): 25% and 39%
  Population Fragmented Nuclei (%): 10% and 8%
  Population Healthy Nuclei (%): 80%
  Population Hoechst High Intensity Objects (%): 2% and 5%
  Population Membrane Permeable-Phenotype (%): 0%
  Population Mitochondria Different-Phenotype (%): 26% and 31%
  Population Mitotic Cells (%): 74% and 60%
  Population Normal (%): 97% and 94%
  Population Pyknosed Nuclei (%): 9% and 11%
  Population Tubulin-Different-Phenotype (%): 15% and 13%
  Total Cell Count: 561 and 485
[4]
  Population Apoptotic (%): 35% and 57%
  Population Fragmented Nuclei (%): 10% and 8%
  Population Healthy Nuclei (%): 73% and 80%
  Population Hoechst High Intensity Objects (%): 7% and 5%
  Population Membrane Permeable-Phenotype (%): 1% and 0%
  Population Mitochondria Different-Phenotype (%): 39% and 54%
  Population Mitotic Cells (%): 64% and 42%
  Population Normal (%): 92% and 94%
  Population Pyknosed Nuclei (%): 16% and 11%
  Population Tubulin-Different-Phenotype (%): 36% and 27%
  Total Cell Count: 450 and 384
[5]
  Population Apoptotic (%): 18% and 27%
  Population Fragmented Nuclei (%): 16%
  Population Healthy Nuclei (%): 78% and 77%
  Population Hoechst High Intensity Objects (%): 0% and 2%
  Population Membrane Permeable-Phenotype (%): 1% and 0%
  Population Mitochondria Different-Phenotype (%): 14% and 16%
  Population Mitotic Cells (%): 81% and 72%
  Population Normal (%): 99% and 97%
  Population Pyknosed Nuclei (%): 4% and 5%
  Population Tubulin-Different-Phenotype (%): 9% and 11%
  Total Cell Count: 1007 and 907
[6]
  Population Apoptotic (%): 31% and 43%
  Population Fragmented Nuclei (%): 13% and 11%
  Population Healthy Nuclei (%): 75% and 79%
  Population Hoechst High Intensity Objects (%): 5% and 4%
  Population Membrane Permeable-Phenotype (%): 0%
  Population Mitochondria Different-Phenotype (%): 34% and 46%
  Population Mitotic Cells (%): 68% and 56%
  Population Normal (%): 94% and 95%
  Population Pyknosed Nuclei (%): 11% and 8%
  Population Tubulin-Different-Phenotype (%): 23% and 30%
  Total Cell Count: 636 and 468

## CCC(=N\O)/C(C)=C/c1ccc(F)cc1 [A-079]
[1]
  Population Apoptotic (%): 11.21% and 9.93%
  Population Fragmented Nuclei (%): 3.75% and 3.83%
  Population Hoechst High Intensity Objects (%): 0%
  Population Membrane Permeable-Phenotype (%): 0% and 2.86%
  Population Mitochondria Different-Phenotype (%): 29.63% and 22.86%
  Population Mitotic Cells (%): 88.79% and 90.07%
  Population Normal (%): 100%
  Population Pyknosed Nuclei (%): 31.1% and 77.05%
  Total Cell Count: 373 and 183
[2]
  Population Apoptotic (%): 7.79% and 9.52%
  Population Fragmented Nuclei (%): 0.57% and 1.59%
  Population Hoechst High Intensity Objects (%): 0.28% and 0.79%
  Population Membrane Permeable-Phenotype (%): 0.51% and 0%
  Population Mitotic Cells (%): 92.21% and 90.48%
  Population Normal (%): 99.72% and 99.21%
  Population Pyknosed Nuclei (%): 43.87% and 83.33%
  Total Cell Count: 352 and 127
[3]
  Population Apoptotic (%): 14.77% and 10.19%
  Population Fragmented Nuclei (%): 4.65% and 2.11%
  Population Healthy Nuclei (%): 80.21% and 41.05%
  Population Hoechst High Intensity Objects (%): 0%
  Population Membrane Permeable-Phenotype (%): 1.72% and 1.28%
  Population Mitochondria Different-Phenotype (%): 15.02% and 6.41%
  Population Mitotic Cells (%): 85.23% and 89.81%
  Population Normal (%): 100%
  Population Tubulin-Different-Phenotype (%): 7.73% and 3.85%
[4]
  Population Apoptotic (%): 13.24% and 15.38%
  Population Fragmented Nuclei (%): 1.47% and 1.14%
  Population Healthy Nuclei (%): 73.48% and 39.77%
  Population Hoechst High Intensity Objects (%): 0.18% and 0.56%
  Population Membrane Permeable-Phenotype (%): 0.75% and 0%
  Population Mitochondria Different-Phenotype (%): 16.04% and 8.57%
  Population Mitotic Cells (%): 86.76% and 84.62%
  Population Normal (%): 99.82% and 99.44%
  Population Pyknosed Nuclei (%): 25.05% and 59.09%
[5]
  Population Apoptotic (%): 8.9% and 17.46%
  Population Fragmented Nuclei (%): 5.91% and 2.96%
  Population Healthy Nuclei (%): 84.62% and 78.4%
  Population Hoechst High Intensity Objects (%): 0% and 0.29%
  Population Membrane Permeable-Phenotype (%): 6.52% and 3.4%
  Population Mitochondria Different-Phenotype (%): 8.82% and 9.06%
  Population Mitotic Cells (%): 91.1% and 82.54%
  Population Normal (%): 100% and 99.71%
  Population Pyknosed Nuclei (%): 9.47% and 18.64%
[6]
  Population Apoptotic (%): 8.2% and 20.78%
  Population Fragmented Nuclei (%): 3.08% and 0.64%
  Population Healthy Nuclei (%): 85.54% and 50%
  Population Hoechst High Intensity Objects (%): 0% and 0.64%
  Population Membrane Permeable-Phenotype (%): 3.82% and 1.28%
  Population Mitochondria Different-Phenotype (%): 18.43% and 25.64%
  Population Mitotic Cells (%): 91.8% and 79.22%
  Population Normal (%): 100% and 99.36%

## CCCn1c(=O)c2[nH]c(C3CCCC3)nc2n(CCC)c1=O [1,3-DIPROPYL-8-CYCLOPENTYLXANTHINE [DPCPX]]
[1]
  Population Apoptotic (%): 35% and 54%
  Population Fragmented Nuclei (%): 7% and 3%
  Population Healthy Nuclei (%): 79% and 81%
  Population Hoechst High Intensity Objects (%): 6% and 3%
  Population Membrane Permeable-Phenotype (%): 0%
  Population Mitochondria Different-Phenotype (%): 44% and 52%
  Population Mitotic Cells (%): 64% and 45%
  Population Normal (%): 93% and 96%
  Population Pyknosed Nuclei (%): 12% and 14%
  Population Tubulin-Different-Phenotype (%): 32% and 15%
  Total Cell Count: 443 and 361
[2]
  Population Apoptotic (%): 60% and 54%
  Population Fragmented Nuclei (%): 12% and 7%
  Population Healthy Nuclei (%): 68% and 75%
  Population Membrane Permeable-Phenotype (%): 0%
  Population Mitochondria Different-Phenotype (%): 58% and 68%
  Population Mitotic Cells (%): 39% and 45%
  Population Normal (%): 94% and 81%
  Population Pyknosed Nuclei (%): 19% and 16%
  Population Tubulin-Different-Phenotype (%): 51% and 45%
  Total Cell Count: 295 and 337
[3]
  Population Apoptotic (%): 26% and 28%
  Population Fragmented Nuclei (%): 8% and 7%
  Population Healthy Nuclei (%): 78% and 82%
  Population Hoechst High Intensity Objects (%): 4% and 3%
  Population Membrane Permeable-Phenotype (%): 1% and 0%
  Population Mitochondria Different-Phenotype (%): 25% and 45%
  Population Mitotic Cells (%): 73% and 71%
  Population Normal (%): 95% and 96%
  Population Pyknosed Nuclei (%): 13% and 10%
  Population Tubulin-Different-Phenotype (%): 20% and 19%
  Total Cell Count: 610 and 403
[4]
  Population Apoptotic (%): 50% and 41%
  Population Fragmented Nuclei (%): 8% and 7%
  Population Healthy Nuclei (%): 76% and 79%
  Population Membrane Permeable-Phenotype (%): 0%
  Population Mitochondria Different-Phenotype (%): 43% and 55%
  Population Mitotic Cells (%): 50% and 58%
  Population Normal (%): 95% and 84%
  Population Pyknosed Nuclei (%): 14% and 13%
  Population Tubulin-Different-Phenotype (%): 40% and 31%
  Total Cell Count: 379 and 411
[5]
  Population Apoptotic (%): 33% and 39%
  Population Fragmented Nuclei (%): 11% and 14%
  Population Healthy Nuclei (%): 81% and 80%
  Population Hoechst High Intensity Objects (%): 1% and 3%
  Population Membrane Permeable-Phenotype (%): 1% and 0%
  Population Mitochondria Different-Phenotype (%): 17% and 22%
  Population Mitotic Cells (%): 66% and 60%
  Population Normal (%): 98% and 96%
  Population Pyknosed Nuclei (%): 7% and 5%
  Population Tubulin-Different-Phenotype (%): 17% and 13%
  Total Cell Count: 957 and 593
[6]
  Population Apoptotic (%): 29% and 45%
  Population Fragmented Nuclei (%): 14%
  Population Healthy Nuclei (%): 76% and 75%
  Population Hoechst High Intensity Objects (%): 3% and 7%
  Population Membrane Permeable-Phenotype (%): 1% and 0%
  Population Mitochondria Different-Phenotype (%): 37% and 36%
  Population Mitotic Cells (%): 70% and 54%
  Population Normal (%): 96% and 92%
  Population Pyknosed Nuclei (%): 8% and 10%
  Population Tubulin-Different-Phenotype (%): 30% and 23%
  Total Cell Count: 511 and 516
